High-throughput results: PubChem BioAssay, Sanford-Burnham Center for Chemical Genomics
Apaf1 activ = activates human Apaf-1 apoptosome | activity change, negative = activation, % at 20 µM | O14727 | AID 489031 | Apaf-1 apoptosome caspase-3 activation, DEVD-Rh110 fluorescence; active compounds read low | 330,000 tested, 0.31% active;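 active means activity change at or below -40% at 20 µM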
Target sequence (O14727 whole entry, looked up): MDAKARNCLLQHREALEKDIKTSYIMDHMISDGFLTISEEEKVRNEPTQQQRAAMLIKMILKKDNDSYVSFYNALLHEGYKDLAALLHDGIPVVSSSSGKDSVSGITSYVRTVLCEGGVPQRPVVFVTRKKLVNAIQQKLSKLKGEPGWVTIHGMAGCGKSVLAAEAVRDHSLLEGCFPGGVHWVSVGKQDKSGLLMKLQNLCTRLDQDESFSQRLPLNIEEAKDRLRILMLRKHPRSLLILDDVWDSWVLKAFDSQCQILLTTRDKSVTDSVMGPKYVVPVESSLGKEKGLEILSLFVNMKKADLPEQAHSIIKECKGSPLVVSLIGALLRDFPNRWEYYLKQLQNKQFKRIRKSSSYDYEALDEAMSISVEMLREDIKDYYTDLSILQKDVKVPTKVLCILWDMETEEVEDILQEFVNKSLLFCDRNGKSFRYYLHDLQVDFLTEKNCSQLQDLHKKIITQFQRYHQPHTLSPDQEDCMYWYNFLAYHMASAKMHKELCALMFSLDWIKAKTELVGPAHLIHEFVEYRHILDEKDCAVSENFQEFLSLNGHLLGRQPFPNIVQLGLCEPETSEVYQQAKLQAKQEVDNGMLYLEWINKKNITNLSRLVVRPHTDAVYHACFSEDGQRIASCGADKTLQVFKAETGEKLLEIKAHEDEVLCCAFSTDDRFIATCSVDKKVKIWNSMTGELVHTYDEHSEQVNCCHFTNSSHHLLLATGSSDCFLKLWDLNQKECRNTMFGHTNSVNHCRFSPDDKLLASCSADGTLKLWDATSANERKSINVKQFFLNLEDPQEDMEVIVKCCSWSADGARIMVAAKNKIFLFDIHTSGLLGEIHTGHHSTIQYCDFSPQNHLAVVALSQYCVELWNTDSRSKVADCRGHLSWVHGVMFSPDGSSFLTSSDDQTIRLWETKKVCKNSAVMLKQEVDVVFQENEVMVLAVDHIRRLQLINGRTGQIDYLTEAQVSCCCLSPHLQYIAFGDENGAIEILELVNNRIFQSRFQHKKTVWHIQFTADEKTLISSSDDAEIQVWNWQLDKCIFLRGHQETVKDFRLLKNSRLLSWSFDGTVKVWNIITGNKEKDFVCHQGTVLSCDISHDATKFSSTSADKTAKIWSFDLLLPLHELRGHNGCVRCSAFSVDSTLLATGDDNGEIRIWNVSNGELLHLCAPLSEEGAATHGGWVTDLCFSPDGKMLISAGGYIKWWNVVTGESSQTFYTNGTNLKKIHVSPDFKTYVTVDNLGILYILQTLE
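Material: reconstituted apoptosome of Apaf-1, cytochrome c, caspase-9, procaspase-3; times: 30 min preincubation, 50 min reaction, room temperature; measured by: fluorescence, 540 nm emission, 480 nm excitation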
Rh110 interf act = interferes with Rh110 fluorescence, flagging false Apaf-1 activators | shares compounds with Apaf1 activ | Rh110 fluorescence interference, quenched caspase reaction, Ex480/Em540 | fluorescence interference (activity change), % at 20 µM, hits read low | 980 tested, under 10 active | AID 504616;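 active means mean activity change at or below -40% when tested at 20 µM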
Apaf-1 act conf = confirmation of human Apaf-1 activators; shares compounds with Apaf1 activ; reconstituted apoptosome caspase-3 activity, DEVD-Rh110 fluorescence; active compounds read low; activity change, negative = activation, % at 20 µM; 980 tested, 5% active; AID 504617;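 active means mean activity change at or below -40%, meaning activation of 40% or more, at 20 µM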
Apaf1 act interf = counter-screen for Apaf-1 activators: fluorescence interference, dose response | EC50, µM | shares compounds with Apaf1 activ | fluorescence interference counterscreen, Apaf-1 activator assay | 55 tested, under 10 active; call rule not given here
Each line names hits and unclear results; the compound was inactive in the other large screens (follow-up assays come after a bar, where shown). A selection follows.

CCN1C(=C(C#N)C#N)C=Cc2cc(C)ccc21	Apaf1 activ -49 | Rh110 interf act inactive | Apaf-1 act conf inactive
O/N=C/c1ccc2ccccc2n1	Apaf1 activ -50.0 | Rh110 interf act inactive | Apaf-1 act conf inactive
CN1CCN(C2=C(Cl)C(=O)C(c3cnc(N4CCCCC4)s3)=C(Cl)C2=O)CC1	none
Oc1c(Br)cc(Br)cc1CNc1cccc2cccnc12	none
CSc1ccc(CN(C)C(=O)c2cccc(S(=O)(=O)NCc3ccccc3)c2)cc1	none
Nc1ccc2nc(-c3cccc(-c4nc5ccc(N)cc5[nH]4)n3)[nH]c2c1	none
COC(=O)C1=C(C)N(Cc2ccccc2)C(=NCc2cccc(Cl)c2)N[C@H]1c1cccc(F)c1	none
CN(C)CCn1c2c(c(SCC(=O)Nc3ccc4c(c3)OCCO4)nc1=O)CCCC2	Apaf1 activ -62 | Rh110 interf act inactive | Apaf-1 act conf inactive
COn1c2c(c3c4nonc4ccc31)CCCC2	none | Apaf1 act interf inactive
CCN1CCN(c2ccc(S(=O)(=O)N3CCCCC3)cc2NC(=O)COc2ccc(Cl)c(C)c2)CC1	none
CCOC(=O)COc1ccc(S(=O)(=O)NCC2CCCO2)cc1 (stereo not drawn)	Apaf1 activ -185 | Rh110 interf act inactive | Apaf-1 act conf inactive
CCOC(=O)C(=O)Nc1cc(Cl)ccc1C	Apaf1 activ -54 | Rh110 interf act inactive | Apaf-1 act conf inactive
COc1ccc(C(CCN2CCOCC2)c2c(OC)cc(OC)c3c(-c4ccccc4)cc(=O)oc23)cc1 (stereo not drawn)	none
COc1ccc2c(c1)c(=O)oc1cc(O)ccc12	Apaf1 activ -299 | Rh110 interf act inactive | Apaf-1 act conf inactive
O=C(c1ccccc1)c1ccc2c(c1)OCCOCCOCCOCCO2	Apaf1 activ -208 | Rh110 interf act inactive | Apaf-1 act conf inactive
CCCCc1c(C)nn(-c2nnc3c4ccccc4n(CC)c3n2)c1C	none
COc1cccc(CN(C)C(=O)c2cc(S(=O)(=O)N3CCCCCC3)ccc2OC)c1	none
COc1cccc(-c2[nH]nc3c2C(c2ccsc2)C(C#N)=C(N)O3)c1 (stereo not drawn)	none
CCn1c2ccccc2c2c3ncc4cccn4c3ccc21	none
Cc1[nH]n(-c2ccccc2)c(=O)c1/C=N/N(C)c1ccccc1	none
O=C(O)CCN1C(=O)/C(=C2\C(=O)N(Cc3ccccc3Cl)c3ccccc32)SC1=S	Apaf1 activ -121 | Rh110 interf act inactive | Apaf-1 act conf inactive
Cc1nnc(SCC(=O)NCc2ccco2)n1Cc1ccccc1	Apaf1 activ -428.3 | Rh110 interf act inactive | Apaf-1 act conf inactive
CCOC(=O)c1ccc(NC2=CC(=O)C(=O)c3ccccc32)cc1	none
COc1ccc(C2CC(=O)Oc3c(C(CCN4CCCC(C)C4)c4ccc(N(C)C)cc4)c(OC)cc(OC)c32)cc1 (stereo not drawn)	none
C=CCn1c(SCC(=O)N(CC)C2CCS(=O)(=O)C2)nnc1-c1ccccc1 (stereo not drawn)	none
COCc1c(C(=O)OCC(=O)NCCN2C(=O)CSC2=O)oc2ccccc12	Apaf1 activ -67 | Rh110 interf act inactive | Apaf-1 act conf inactive
N#CCCn1[nH]c(-c2ccccc2)cc1=O	none
O=CNn1cnc2c(oc3nc(-c4ccccc4)cc(-c4ccco4)c32)c1=O	Apaf1 activ -116 | Rh110 interf act inactive | Apaf-1 act conf inactive
COc1cccc(-c2sc3ccccc3c2-c2ccc(OCCN(C)C)cc2)c1	none
Cc1cc(/C=C2\SC(=O)N(C)C2=O)c(C)n1-c1ccc(O)cc1	none
C=CC(=C)CC(NC)c1ccccc1 (stereo not drawn)	Apaf1 activ -48 | Rh110 interf act inactive | Apaf-1 act conf inactive
CC1=CC2=NC(=O)/C(=C/c3coc4ccc(Cl)cc4c3=O)C(=N)N2O1	Apaf1 activ -522 | Rh110 interf act inactive | Apaf-1 act conf inactive
C#CCOCCOCCOCCNc1nc(N2CCN(C(=O)[C@H](Cc3cc4ccccc4[nH]3)n3cc([C@@H](N)C(C)CC)nn3)CC2)nc(N2CCN(C(=O)[C@H](Cc3cc4ccccc4[nH]3)n3cc([C@@H](N)Cc4ccc(O)cc4)nn3)CC2)n1 (stereo partly drawn)	none
CC(C)(C)c1cc(C(=O)N/N=C/c2ccc(-c3ccccc3[N+](=O)[O-])o2)n[nH]1	none
NS(=O)(=O)c1ccc(N=Nc2c[nH]c(=O)c(O)c2)cc1	none
O=C(OCc1nc2ccccc2s1)c1ccc([N+](=O)[O-])o1	none
NC(=NCCCCCCN=C(N)/N=C(\N)Nc1ccc(Cl)cc1)/N=C(\N)Nc1ccc(Cl)cc1	none
COc1ccc(CCN(C)C(=O)c2ccc(COc3ccccc3)o2)cc1OC	none
CN(C)CCN(C(=O)c1ccc2c(c1)CCCC2)c1nc2cc3c(cc2s1)OCCO3	none
CN(C)CCC(c1ccccc1)c1ccccn1 (stereo not drawn)	none
O=C(c1ccccc1)c1coc2c1C(=O)c1ccccc1C2=O	none
c1cc2c3c(cccc3c1)NC1(CCCCCC1)N2	none
CN1CCN(c2nc(-c3ccc(C(C)(C)C)cc3)nc3ccccc23)CC1	none
Cn1/c(=N/NC(=O)c2ccccc2F)sc2ccccc21	Apaf1 activ -71.6 | Rh110 interf act inactive | Apaf-1 act conf inactive
CCN(Cc1ccccc1)C(=O)c1c[nH]c2ccc(S(=O)(=O)N(C)CCC#N)cc2c1=O	Apaf1 activ -55 | Rh110 interf act inactive | Apaf-1 act conf inactive
O=C(CSc1ccc2nnc(-c3ccccc3)n2n1)N1CCCCC1	Apaf1 activ -113.3 | Rh110 interf act inactive | Apaf-1 act conf inactive
O=C1c2ccccc2N[C@@H]2C=CC[C@@H]2N1O	Apaf1 activ -56 | Rh110 interf act inactive | Apaf-1 act conf inactive
CC(C)(C)OC(=O)[C@H](CCCCN)NC(=O)c1[nH]cnc1C(=O)N[C@@H](Cc1ccccc1)C(=O)OCc1ccccc1	none
COc1ccc(-c2cc3c(nn2)-c2ccccc2C3=O)cc1	none
Cc1cc(C(=O)NC(=S)Nc2cccc(C(=O)O)c2C)ccc1[N+](=O)[O-]	Apaf1 activ -54 | Rh110 interf act inactive | Apaf-1 act conf inactive
Clc1ccc(OCCSc2nnnn2C2CCCCC2)cc1	none
CCN(CC(=O)Nc1ccccc1OC)C(=O)CN1C(=O)NC(C)(c2ccccc2)C1=O (stereo not drawn)	none
COc1ccc(CNCC(O)(c2ccc(Cl)cc2)c2ccc(Cl)cc2)cc1OC	none
CC/C(=C(\c1ccccc1)c1ccc(OCCN(C)C)cc1)c1ccccc1	none
O=C1N/C(=C\c2ccc(O)cc2)C(=O)c2ccccc21	none
COC(=O)c1ccc(C(=O)Nc2ccc(N)cc2N)cc1	none
N#C[C@@H]1[C@@H]2C(=O)N(c3ccc4c(c3)OCCO4)C(=O)[C@@H]2C2c3ccccc3C=CN21 (stereo partly drawn)	none
Cc1c(N=Cc2cc3c(cc2[N+](=O)[O-])OCO3)cccc1[N+](=O)[O-]	none
CCC(CO)Oc1cc(NCc2ccncc2)c2ncn(C(C)C)c2c1 (stereo not drawn)	none
C#CCOCCOCCOCCNc1nc(N2CCN(C(=O)CCCCCCCCCCNC(=O)[C@@H](CCC(=O)O)n3cc(CCCCCN)nn3)CC2)nc(N2CCN(C(=O)CCCCCCCCCCNC(=O)[C@H]([C@@H](C)CC)n3cc(CCCCCN)nn3)CC2)n1	none
CCc1ccc(N2C(=O)C(Cl)=C(Nc3ccc(C(=O)N4CCCC4)cc3)C2=O)cc1	none
